Compound activity: PubChem BioAssay, Sanford-Burnham Center for Chemical Genomics
Rows were chosen to be rich in hits. Some 2.3% of all compounds tested hit in one or more screens of this group.
MT1-MMP act inh – blocks activation of human MT1-MMP; HT1080 RFP-PRO-GFP cells, GFP/RFP ratio fluorescence, overnight; percent of plate control window, DMSO zero; GFP/RFP ratio change, % at 20 µM; AID 651647; hit rate 0.061% among 360,000;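 active means GFP/RFP ratio change of at least 30% with cell ATP level not reduced by more than half and red fluorescence within 50% of control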
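Read-out: GFP/RFP fluorescence ratio; Test system: RFP-PRO-GFP reporter HT1080 cells; Compound dosing: single-point 20 µM compound, 1% DMSO; Times: overnight compound exposure at 37 °C.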
SKN-1 inh – blocks SKN-1 activity in C. elegans; C. elegans VP596 Pgst-4::GFP/RFP ratio, acrylamide-induced, 24 h; inhibition, % at 21.8 µM; hit rate 0.49% among 360,000; AID 624304;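 active means interference check ratio from 0.5 to 1.5 plus GFP to RFP signal ratio inhibition reaching or exceeding a fixed threshold, cut at about 30% in these data, passing the limit was not always enough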
MPTP block – blocks calcium-induced mitochondrial swelling | inhibition, % at 10 µM | hit rate 1.4% among 360,000 | AID 602449 | isolated mouse mitochondria, Ca2+ swelling absorbance, 30 min;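 active means inhibition of 50% or more, scaled per plate between neutral and stimulator controls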
ATG4B inh – inhibitors of human ATG4B cysteine protease; inhibition, % at 8.33 µM; hit rate 0.51% among 340,000; Q9Y4P1; ATG4B cleavage of LC3-PLA2, NBD-HPC fluorescence, 1 h; in the data active means inhibition above about 40%
Target sequence (Q9Y4P1 whole entry, looked up): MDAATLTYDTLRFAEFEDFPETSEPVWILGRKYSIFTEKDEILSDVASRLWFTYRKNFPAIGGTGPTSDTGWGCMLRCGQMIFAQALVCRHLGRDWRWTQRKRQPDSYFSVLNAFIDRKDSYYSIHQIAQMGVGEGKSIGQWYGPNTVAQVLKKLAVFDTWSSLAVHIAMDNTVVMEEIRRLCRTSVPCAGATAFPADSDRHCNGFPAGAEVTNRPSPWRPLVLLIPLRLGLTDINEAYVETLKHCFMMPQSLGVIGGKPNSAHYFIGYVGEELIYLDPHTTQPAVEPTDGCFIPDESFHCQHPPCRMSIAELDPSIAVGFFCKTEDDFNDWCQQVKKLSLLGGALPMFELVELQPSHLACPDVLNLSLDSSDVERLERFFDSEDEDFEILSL
A number is an active result; 0 = inactive; - = not tested or not shown.

SMILES	MT1-MMP act inh	SKN-1 inh	MPTP block	ATG4B inh
CC1(C(=O)NS(=O)(=O)c2cccs2)CCN1C(=O)CC1CC1 (stereo not drawn)	0	0	0	-
COCOCCn1cc(CN2CCS(=O)(=O)N(Cc3ccc(-c4ccc(OC)nc4)cc3)C(C(C)C)C2=O)nn1 (stereo not drawn)	0	0	0	-
COc1cc(NC(=O)C2(C)CCN2C(C)C)cc(OC)c1OC (stereo not drawn)	0	0	0	-
CCOCC(=O)Nc1ccc(C)c(Cl)c1	-	36	0	0
Cc1c(N=Cc2cc(Br)cc(Br)c2O)cccc1C(=O)O	0	0	0	46
COc1ccc(NS(=O)(=O)c2cc(N)ccc2N2CCCC2)cc1	0	0	0	0
Cc1sc(N/N=C/c2cccnc2)nc1-c1ccc(Cl)cc1	0	35	0	0
COc1ccc2nc(-c3ccccc3)[nH]c2c1	0	0	0	0
COc1ccc(NC(=O)CCSc2nc(C)cs2)cc1	0	0	0	0
Brc1ccc(-c2nc(-c3cccnc3)no2)o1	0	52	0	0
C=CCC[C@@H](Cc1ccc(F)cc1)C(=O)OC[C@@H](NC(=O)[C@@H](CC=C)CC(=O)N(CCO)Cc1ccccc1)c1ccccc1	0	0	0	0
COc1cc(OC)cc(C(=O)NNC(=O)CCC(=O)c2cccs2)c1	0	0	0	0
CCCCn1nnnc1NCc1ccc(C)s1	0	41	0	0
CCN(CC(=O)Nc1c(F)cccc1F)C(=O)c1cc(C)nc2ccccc12	0	0	0	0
O=[N+]([O-])c1ccc(NCc2ccc(Cl)cc2)nc1	0	43	0	0
O=C(C[C@H]1C[C@H](C(=O)N2CCOCC2)[C@@]2(CCC3CCCC3)c3[nH]c4cc(-c5ccco5)ccc4c3CCN2C1=O)NCc1ccco1	0	36	0	0
CSc1ccc(-c2nnn(Cc3ccc(Br)cc3)n2)cc1	0	36	0	0
O=C(NCCN1C(=O)C2C3C=CC(C3)C2C1=O)Nc1ccccc1O (stereo not drawn)	0	38	0	0
CN(C)c1ccc(C(=O)/C=C/c2ccccc2)cc1	0	43	0	0
Cc1ccc(Cl)c(OCC(=O)Nc2ccc(S(=O)(=O)NC3=NCCCCC3)cc2)c1	0	0	0	0
CCOC(=O)Cc1csc(NC(=O)COc2ccc(N(C)S(=O)(=O)c3cccs3)cc2)n1	0	0	0	0
O=C(Oc1c(-c2ccccc2)c(=O)n2c3c(cccc13)CC2)c1ccco1	0	0	0	0
O=C(O)c1ccc(Nc2ccc([N+](=O)[O-])c3nonc23)cc1	0	44	0	0
CCCCNC(=O)c1ccc(Cc2cn(C)c3ccccc23)nc1	0	0	0	-
O=C1/C(=C/c2cccs2)CCC/C1=C\c1cccs1	0	38	0	0
SMILES	MT1-MMP act inh	SKN-1 inh	MPTP block	ATG4B inh
COn1c(-c2ccc(Cl)cc2)nc2ccc(Cl)cc21	0	87	0	0
CCc1ccc(/C=C2\SC(=S)N(CCCC(=O)Nc3ccccn3)C2=O)cc1	0	47	0	0
O=C(Nc1ccc(Cl)cn1)c1cc2c(s1)-c1ccccc1OC2	0	38	0	0
COc1ccccc1Oc1nnnn1-c1ccc(C(N)=O)cc1	0	0	0	0
Cn1nc2sc3ccccc3n2c(=O)c1=O	0	0	0	0
O=C(CSc1ncnc2scc(-c3ccc(Cl)cc3)c12)NCc1ccc2c(c1)OCO2	0	46	0	0
COCCN(Cc1cccs1)S(=O)(=O)c1ccc(-c2ccc(=O)[nH]n2)s1	0	0	0	0
O=C(Nc1csc(Cl)c1)c1ccccc1	0	42	0	0
Cc1ccc(Cc2nnc(SCC(=O)Nc3ccccc3Cl)[nH]c2=O)cc1	0	0	0	0
c1ccc(-c2ccc(-c3nc(-c4ccccn4)no3)cc2)cc1	0	63	0	0
O=C(Nc1cccc(-c2csc(Nc3ccccc3)n2)c1)c1ccccc1	0	46	0	0
COc1ccccc1C(=O)NCCC(=O)NCCCSc1ccccc1	0	0	0	0
Cc1oc(-c2ccc(Cl)cc2)nc1CS(=O)CC(=O)NCCCN1CCCC(C)C1 (stereo not drawn)	0	0	0	0
COc1ccc(-c2cc(-c3ccccc3)n[nH]2)c(O)c1	0	35	0	0
O=C(Nc1ccc(Br)cc1F)c1ccncc1	0	0	0	0
COc1ccc(OC)c(NC(=O)COC(=O)CCCN=C2NS(=O)(=O)c3ccccc32)c1	0	0	0	0
Cc1nc(Nc2ccc(Cl)cc2Cl)sc1C(=O)Nc1ccccc1	0	0	0	0
Cc1cc(NC(=O)COC(=O)[C@@H](NS(=O)(=O)c2ccccc2)C(C)C)no1	0	0	0	0
Brc1ccc(-c2nc(-c3ccccc3)no2)o1	0	79	0	0
Cc1nc(NC(=O)C2CC3CCCC(C2)C3=O)sc1C (stereo not drawn)	0	33	0	0
O=C(Nc1ccccc1)OCCCc1ccccc1	0	35	0	0
Cc1c(OC(=O)CNC(=O)OC(C)(C)C)ccc2c3c(c(=O)oc12)CCC3	0	45	0	0
O=C(Nc1ccc2nc(-c3ccco3)c(-c3ccco3)nc2c1)N1CCCCCC1	-	-	-	47
C#CCOCCOCCOCCNc1nc(N2CCN(C(=O)CCCCCCCCCCNC(=O)Cn3cc(CCCCCN)nn3)CC2)nc(N2CCN(C(=O)CCCCCCCCCCNC(=O)[C@H]([C@@H](C)CC)n3cc(CCCCN=C(N)N)nn3)CC2)n1	0	0	0	49
O=C(/C=C/Nc1ccc(F)c(F)c1)c1cccs1	0	44	0	0
SMILES	MT1-MMP act inh	SKN-1 inh	MPTP block	ATG4B inh
COc1ccc(C(=O)/C=C/Nc2ccccn2)c(OC)c1	0	0	0	0
COc1ccc(/C=C/C(=O)OCC(=O)NCc2ccco2)c(OC)c1	0	0	0	0
Cc1c(C#N)c(O)n(CCO)c(=O)c1N=Nc1ccccc1	0	40	0	0
CCc1nnc(NS(=O)(=O)c2ccc(Nc3ccc([N+](=O)[O-])c4nonc34)cc2)s1	0	51	0	0
Cc1cc(C)n(-c2nncn2NC(=O)c2ccc(Cl)cc2O)n1	0	0	0	0
Nc1nc2ccc([N+](=O)[O-])cc2[nH]1	0	0	0	0
CCc1nnc(N2C(=N)SCC2=O)s1	0	0	0	0
CN(C(=O)CSc1nc(-c2ccc(C(C)(C)C)cc2)c(C#N)c(=O)[nH]1)C1CCCCC1	0	0	0	0
O=C(Nc1ccc(Cl)c(Cl)c1)c1ccccc1	0	43	0	0
CCOc1cccc2cc(C(=O)N3CCc4ccccc43)c(=O)oc12	0	47	0	0
Cn1c(=O)c2c(-c3ccccc3)n(-c3ccc(N)cc3)cc2n(C)c1=O	0	49	0	-
C#CCOCCOCCOCCNc1nc(N2CCN(C(=O)CCCCCCCCCCNC(=O)[C@H]([C@@H](C)CC)n3cc(CCCCN=C(N)N)nn3)CC2)nc(N2CCN(C(=O)CCCCCCCCCCNC(=O)[C@H](CO)n3cc(CCCCCN)nn3)CC2)n1	0	0	0	54
N/C(=N\OC(=O)Cc1cccs1)c1ccc(Br)cc1	0	61	0	0
CC(OC(=O)c1ccc2ccccc2c1)C(=O)N(C)Cc1ccccc1 (stereo not drawn)	0	0	0	0
CCCCC(=O)Nc1ccccc1N1CCOCC1	0	0	0	0
C/C=C/c1cc(CN2CCN(c3ccc(OC)cc3)CC2)c(O)c(OC)c1	0	0	0	0
Nc1cccc2nsnc12	0	0	0	0
